Screening data deposited in PubChem by several laboratories.
MT stabilizer: microtubule stabilization, imaging screen | HeLa tubulin immunostaining HCS, 24 h; share of cells brighter than vehicle mean+2SD | % tubulin-high responders, % at 10 µM | actives 0.83% (n = 200,000) | AID 2205;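 active means plate Z-score above 3 for both tubulin-high and condensed-nucleus cell shares, with cell loss under 80%, at 10 µM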;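 further: anti alpha tubulin signal scored within the nucleus-defined area of each cell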
Redox H2O2 prof: compounds producing H2O2 with reducing agent – biochemical, NIH compound library profiling, artefact control for MLSCN library redox annotation, primary screen; DTT-dependent redox cycling H2O2, phenol red/HRP absorbance; 100% = 100 µM peroxide control, 0% = buffer; activation, % at 10 µM; actives 0.03% (n = 200,000);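 active means activation of at least 50% relative to the plate's high and low controls in the primary single-dose screen; inactive means activation below 50%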;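 further: compound incubated with DTT at 0.8 mM final as the reducing agent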
Cl transport mod: modulates chloride dependent transport by human KCC2 | AID 1456 | KCC2 cells, thallium flux FluoZin-2 fluorescence | actives 2.2% (n = 190,000) | B-score of Tl+ flux slope (higher = more flux/activation; lower = inhibition) at 10 µM | Q9H2X9;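 active means thallium flux slope and its plate-corrected score both differing from the plate sample mean at a set confidence after two filtering rounds, in either direction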;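 further: slope of fluorescence scaled to starting intensity during 10 to 20 s after thallium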
ROMK mod: modulators of human ROMK potassium channel | Tet-inducible ROMK, thallium flux fluorescence; actives lie on both sides | P48048 | actives 2% (n = 130,000) | B-score at 10 µM;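 active means signal ratio slope over the read window, or its plate-corrected B-score, at least 3 SD from the plate mean, either direction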;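 further: B-score of the F/F0 ratio slope over 7 to 12 s after thallium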
Target sequence (P48048 whole entry, looked up): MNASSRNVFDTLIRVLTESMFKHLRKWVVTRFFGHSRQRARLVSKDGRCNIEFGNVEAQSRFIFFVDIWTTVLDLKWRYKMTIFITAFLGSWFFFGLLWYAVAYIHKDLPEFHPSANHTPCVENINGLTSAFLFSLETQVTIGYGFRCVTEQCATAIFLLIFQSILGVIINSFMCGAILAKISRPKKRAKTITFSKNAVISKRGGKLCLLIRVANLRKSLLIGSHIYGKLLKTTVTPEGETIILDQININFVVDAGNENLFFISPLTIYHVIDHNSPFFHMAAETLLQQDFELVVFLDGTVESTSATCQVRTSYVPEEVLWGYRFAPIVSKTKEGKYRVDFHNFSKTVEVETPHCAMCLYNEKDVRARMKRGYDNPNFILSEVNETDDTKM
b-catenin transl: beta-catenin nuclear translocation modulation; HeLa beta-catenin nuclear translocation, immunofluorescence imaging; nuclear translocation activity, % at 5 µM; actives 0.3% (n = 190,000); AID 1665;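 active means nuclear translocation activity above 50% at 5 µM, with a well cell count of 50 or more; inconclusive means wells under 50 cells across six images, flagged as toxic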;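 further: per-cell ratio of nuclear to cytoplasmic median beta-catenin stain intensity; plate controls were DMSO negative control for no effect and GSK-3 inhibitor IX positive control for full effect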
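Test system: HeLa cells, endogenous beta-catenin; Compound: single 5 µM dose plus 0.02–20 µM confirmation series; Times: compound exposure 24 h at 37°C; Signal: fluorescence imaging of beta-catenin antibody stain plus DAPI; Read-out: % activation, nuclear-to-cytoplasmic median beta-catenin signal ratio per cell.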
KCC2 secondary: confirmation of human KCC2 transport modulators; shares compounds with Cl transport mod; HEK293-KCC2, thallium flux, FluoZin2 fluorescence; stronger effect = higher value; normalised thallium flux (F/F0 slope) at 10 µM; actives 15% (n = 3,700);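 active means thallium flux slope above the same plate's solvent-only control mean plus 3 SD; inconclusive means the two replicate wells disagree; inactive means no significant difference from solvent-only control wells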
KCC2 bumet counter: bumetanide-insensitive thallium flux in KCC2 cells with ouabain, counter-screen; AID 1714; normalized thallium flux at 10 µM; HEK293-KCC2 + bumetanide/ouabain, thallium flux FluoZin2; stronger effect = higher value; actives 49% (n = 3,700); shares compounds with Cl transport mod;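 active means thallium entry rate above the same plate's blocked-transporter control wells by more than 3 SD; inconclusive means the two repeat wells disagree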;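 further: raw slope of fluorescence over initial fluorescence between 10 and 20 s after thallium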
KCC2 secondary2: confirmation of human KCC2 transport modulators; shares compounds with Cl transport mod; HEK293-KCC2, thallium flux FluoZin2 fluorescence; actives lie on both sides; F/F0 rise rate, 10–20 s post-thallium; normalized thallium flux at 10 µM; actives 23% (n = 3,700); AID 1715;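 active means thallium flux slope more than 3 SD above or below the plate's solvent-only control mean, mostly below; inconclusive means the two repeat wells disagreed; inactive means no significant shift from solvent-only controls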;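 further: raw slope with 0.1% DMSO as baseline and bumetanide as block control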
HEK293 Tl flux: acts in parental HEK cells, KCC2 counter-screen; shares compounds with Cl transport mod; HEK293 parental cells, thallium flux FluoZin2, ouabain; baseline-ratio fluorescence slope, 10–20 s after thallium; thallium flux rate (normalised fluorescence) at 10 µM; actives 46% (n = 3,700); AID 1716;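 active means thallium flux rate significantly above the same plate's solvent-only control wells, beyond their mean plus 3 SD; inconclusive means the two replicate wells gave conflicting results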
KCC2 ouabain: confirmation of human KCC2 modulators with ouabain; actives 48% (n = 3,700); shares compounds with Cl transport mod; raw Tl+ flux slope (below DMSO = inhibition, above = activation) at 10 µM; AID 1717; HEK293-KCC2, thallium flux FluoZin2 fluorescence; bidirectional: low = inhibitor, high = activator;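 active means thallium flux slope beyond 3 SD from same-plate DMSO control mean in most replicates, usually higher, sometimes lower; inconclusive means repeat tests gave conflicting results; inactive means no significant difference from controls in most replicates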;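 further: slope of initial-normalized fluorescence between seconds 10 and 20 after thallium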
HEK counter2: counter-screen for KCC2 modulators: effect in parental HEK293 cells; shares compounds with Cl transport mod; thallium flux FluoZin-2 fluorescence slope; thallium flux slope at 10 µM; actives 33% (n = 3,700); AID 1718;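 active means thallium flux slope above the same plate's solvent-control mean plus 3 SD in both duplicate wells; inconclusive means duplicate wells that disagreed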;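 further: run without ouabain in cells lacking the KCC2 cotransporter; slope of fluorescence scaled to its starting value between 10 and 20 s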
Numbers without * were called inactive; u = inconclusive; x = not tested or not shown. A selection: hits, their analogues and other compounds. The true share with any hit is near 3.7%.

SMILES	MT stabilizer	Redox H2O2 prof	Cl transport mod	ROMK mod	b-catenin transl	KCC2 secondary	KCC2 bumet counter	KCC2 secondary2	HEK293 Tl flux	KCC2 ouabain	HEK counter2
CC(=O)NCCOC(=O)Nc1cccnc1	1	0	7.2*	0.33	-5	0.0059	0.005	u	u	0.019	0.01
O=C(CCC1CCCC1)N1CCC(N2CCCCCC2)CC1	7	-1	-0.28	-1.3	0	x	x	x	x	x	x
COc1cccc(C2=NOC(C(=O)Nc3cccnc3Cl)C2)c1 (stereo not drawn)	3	-1	0.32	-0.19	-3	x	x	x	x	x	x
O=C(c1ccccc1F)N1CCN(c2ccc([N+](=O)[O-])c3cccnc23)CC1	2	-1	-1.6	-3.1	-1	x	x	x	x	x	x
CSc1nnc(C)c(/C=C/Nc2ccc(F)cc2F)n1	6	0	-0.011	0.56	2	x	x	x	x	x	x
Cc1cnc(NC(=O)CSc2nnc(Cc3ccccc3)o2)s1	4	0	-4.4*	x	x	0.0074	0.0051	0.021*	0.0081	u	0.011
Cc1[nH]c(=O)[nH]c(=O)c1/C=N/NC(=O)[C@H](C)N	x	x	-0.28	-0.2	0	x	x	x	x	x	x
CC(C)c1ccc(NC(=O)c2cnn(-c3ccccc3)c2NC(=O)c2ccco2)cc1	2	2	-3.7*	x	1	0.0069	u	0.026*	0.0073	u	0.011
Cc1nc(CCNC(=O)c2cccs2)cs1	3	1	0.42	0.59	2	x	x	x	x	x	x
Cc1ccc(/C=C2\S/C(=N/S(=O)(=O)c3cccs3)NC2=O)cc1	x	x	5.7*	x	1	0.0067	0.016*	0.03	0.014*	u	0.016*
CCOC(=O)c1nc2ccccc2c(=O)[nH]1	x	x	x	x	-4	x	x	x	x	x	x
CCOC(=O)N1CCN(C(=O)c2ccc3c(=O)n(Cc4ccc(Cl)cc4)c(=S)[nH]c3c2)CC1	4	0	x	1.9	1	0.0063	0.015*	0.032	0.013*	u	0.016*
CC1=C(/C=C/C(C)=N\NC(=O)c2ccncc2)C(C)(C)CCC1	2	0	15*	-0.48	4	0.005	0.032*	u	0.024*	0.033*	0.026*
COC(=O)c1nnn(-c2ccsc2C(=O)OC)c1C(=O)OC	4	-2	-1.5	0.9	2	x	x	x	x	x	x
O=C(NC(=S)Nc1ccccc1Cl)c1cncc(C#Cc2ccccc2)c1	x	x	12*	x	0	0.01	0.015*	0.036	0.011*	0.03	u
CC(=O)c1c(C)[nH]c(C(=O)N2CCc3ccccc32)c1C	2	0	x	0.22	-2	x	x	x	x	x	x
CCOC(=O)c1cc(C#N)c(C)nc1N(CC)CC	x	x	0.35	x	1	x	x	x	x	x	x
COc1ccc(C(=O)NCC(O)COc2ccc(C(C)(C)C)cc2)cc1[N+](=O)[O-] (stereo not drawn)	3	0	0.011	0.88	-2	x	x	x	x	x	x
O=C(c1ccc2c(=O)n(C3CCCC3)c(=S)[nH]c2c1)N1CCN(C2CCCCC2)CC1	4	2	8.3*	-1.3	-1	0.0063	0.0098*	0.029	0.015*	0.021	0.013*
